Experimental data taken from ChEMBL document CHEMBL1268899, “Discovery of potent and selective inhibitors of human reticulocyte 15-lipoxygenase-1” (J Med Chem, 2010).
Values belong to the compound of their own block, whether it stands above or below them. Calls of active or inactive are those of the source. The calls are words filed in the database; no cut-off is given here.

Experiments:
[1] = molecular target: T1, Polyunsaturated fatty acid lipoxygenase ALOX15 (Homo sapiens, UniProt P16050); assay: Inhibition of human N-terminal His6-tagged reticulocyte 15-lipoxygenase-1 after 15 mins by UV-vis spectrophotometer analysis; conditions: for Ki: read-out: Ki(app)
T1 sequence (P16050 whole entry): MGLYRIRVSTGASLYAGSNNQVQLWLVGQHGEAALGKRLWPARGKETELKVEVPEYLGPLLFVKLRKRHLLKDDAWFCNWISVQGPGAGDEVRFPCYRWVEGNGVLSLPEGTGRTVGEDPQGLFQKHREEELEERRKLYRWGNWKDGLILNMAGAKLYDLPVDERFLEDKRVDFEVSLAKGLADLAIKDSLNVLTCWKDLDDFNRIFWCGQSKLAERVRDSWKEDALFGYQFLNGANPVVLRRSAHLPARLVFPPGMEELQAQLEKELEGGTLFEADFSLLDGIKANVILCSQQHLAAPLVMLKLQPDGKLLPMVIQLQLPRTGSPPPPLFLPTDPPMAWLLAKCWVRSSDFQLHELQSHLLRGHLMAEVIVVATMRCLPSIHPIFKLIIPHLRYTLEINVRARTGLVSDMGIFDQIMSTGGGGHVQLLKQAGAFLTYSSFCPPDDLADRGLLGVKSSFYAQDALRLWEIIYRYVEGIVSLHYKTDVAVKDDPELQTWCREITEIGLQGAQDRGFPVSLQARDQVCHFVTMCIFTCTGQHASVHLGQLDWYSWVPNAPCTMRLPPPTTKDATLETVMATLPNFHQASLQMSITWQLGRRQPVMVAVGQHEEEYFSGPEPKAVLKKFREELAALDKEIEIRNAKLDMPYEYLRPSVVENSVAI

[2] = molecular target: T2, Polyunsaturated fatty acid 5-lipoxygenase (Homo sapiens, UniProt P09917); assay: Inhibition of human 5-lipoxygenase after 15 mins by UV-vis spectrophotometer analysis
T2 sequence (P09917 whole entry): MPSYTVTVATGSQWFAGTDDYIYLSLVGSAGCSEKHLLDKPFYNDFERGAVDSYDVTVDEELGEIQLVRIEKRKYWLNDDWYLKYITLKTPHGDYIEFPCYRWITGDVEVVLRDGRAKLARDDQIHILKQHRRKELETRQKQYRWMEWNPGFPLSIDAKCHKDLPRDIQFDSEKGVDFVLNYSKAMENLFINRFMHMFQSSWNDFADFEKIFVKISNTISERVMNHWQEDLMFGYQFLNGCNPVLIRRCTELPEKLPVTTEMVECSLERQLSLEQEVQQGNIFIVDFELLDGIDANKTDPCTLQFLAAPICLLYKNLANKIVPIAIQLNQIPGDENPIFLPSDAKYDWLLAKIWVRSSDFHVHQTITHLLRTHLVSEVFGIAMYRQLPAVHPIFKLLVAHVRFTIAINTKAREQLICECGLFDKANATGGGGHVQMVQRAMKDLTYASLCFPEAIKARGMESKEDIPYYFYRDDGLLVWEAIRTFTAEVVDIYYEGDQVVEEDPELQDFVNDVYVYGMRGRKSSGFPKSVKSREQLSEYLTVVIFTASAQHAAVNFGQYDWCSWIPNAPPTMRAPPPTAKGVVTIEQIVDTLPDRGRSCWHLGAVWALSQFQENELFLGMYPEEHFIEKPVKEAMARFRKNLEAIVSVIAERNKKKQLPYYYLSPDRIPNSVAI

[3] = Selectivity ratio of IC50 for ovine COX1 over IC50 for human N-terminal His6-tagged reticulocyte 15-lipoxygenase-1
Method in brief: (§1)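 COX inhibition: ~2 μg ovine COX-1 or human COX-2 preincubated 20 min with inhibitor, then added to 0.1 M Tris-HCl pH 8.0, 5 mM EDTA, 2 mM phenol, 1 μM hematin, 100 μM arachidonic acid at 37 °C; oxygen consumption via oxygen electrode; ibuprofen and DMSO as controls.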

Homo sapiens [4] = species: Homo sapiens; assay: Selectivity ratio of IC50 for human COX2 over IC50 for human N-terminal His6-tagged reticulocyte 15-lipoxygenase-1; method in brief: as §1
[5] = molecular target: T3, Polyunsaturated fatty acid lipoxygenase ALOX15B (Homo sapiens, UniProt O15296); assay: Inhibition of human N-terminal His6-tagged epithelial 15-lipoxygenase-2 after 15 mins by UV-vis spectrophotometer analysis
T3 sequence (O15296 whole entry): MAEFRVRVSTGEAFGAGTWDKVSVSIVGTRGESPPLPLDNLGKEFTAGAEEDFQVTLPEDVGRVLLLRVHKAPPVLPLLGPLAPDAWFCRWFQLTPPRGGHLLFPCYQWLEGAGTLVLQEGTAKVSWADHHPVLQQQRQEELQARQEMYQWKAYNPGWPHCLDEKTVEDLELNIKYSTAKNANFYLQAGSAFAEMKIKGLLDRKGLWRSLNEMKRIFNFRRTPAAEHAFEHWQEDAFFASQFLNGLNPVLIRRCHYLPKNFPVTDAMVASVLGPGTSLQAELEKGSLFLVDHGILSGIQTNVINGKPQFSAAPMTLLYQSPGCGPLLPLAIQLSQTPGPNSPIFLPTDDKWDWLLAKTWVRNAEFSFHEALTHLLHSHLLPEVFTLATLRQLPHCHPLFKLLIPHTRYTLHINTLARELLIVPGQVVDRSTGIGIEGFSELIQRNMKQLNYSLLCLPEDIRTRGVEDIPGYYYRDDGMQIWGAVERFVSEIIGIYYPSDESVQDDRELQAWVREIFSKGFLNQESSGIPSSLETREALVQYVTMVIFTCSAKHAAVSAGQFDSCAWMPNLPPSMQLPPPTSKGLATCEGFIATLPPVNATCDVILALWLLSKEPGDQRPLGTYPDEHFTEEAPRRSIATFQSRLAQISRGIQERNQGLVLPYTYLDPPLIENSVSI

Homo sapiens [6] = species: Homo sapiens; assay: Selectivity ratio of IC50 for human N-terminal His6-tagged platelet 12-lipoxygenase over IC50 for human N-terminal His6-tagged reticulocyte 15-lipoxygenase-1
[7] = molecular target: T4, Polyunsaturated fatty acid lipoxygenase ALOX12 (Homo sapiens, UniProt P18054); assay: Inhibition of human N-terminal His6-tagged platelet 12-lipoxygenase after 15 mins by UV-vis spectrophotometer analysis
T4 sequence (P18054 whole entry): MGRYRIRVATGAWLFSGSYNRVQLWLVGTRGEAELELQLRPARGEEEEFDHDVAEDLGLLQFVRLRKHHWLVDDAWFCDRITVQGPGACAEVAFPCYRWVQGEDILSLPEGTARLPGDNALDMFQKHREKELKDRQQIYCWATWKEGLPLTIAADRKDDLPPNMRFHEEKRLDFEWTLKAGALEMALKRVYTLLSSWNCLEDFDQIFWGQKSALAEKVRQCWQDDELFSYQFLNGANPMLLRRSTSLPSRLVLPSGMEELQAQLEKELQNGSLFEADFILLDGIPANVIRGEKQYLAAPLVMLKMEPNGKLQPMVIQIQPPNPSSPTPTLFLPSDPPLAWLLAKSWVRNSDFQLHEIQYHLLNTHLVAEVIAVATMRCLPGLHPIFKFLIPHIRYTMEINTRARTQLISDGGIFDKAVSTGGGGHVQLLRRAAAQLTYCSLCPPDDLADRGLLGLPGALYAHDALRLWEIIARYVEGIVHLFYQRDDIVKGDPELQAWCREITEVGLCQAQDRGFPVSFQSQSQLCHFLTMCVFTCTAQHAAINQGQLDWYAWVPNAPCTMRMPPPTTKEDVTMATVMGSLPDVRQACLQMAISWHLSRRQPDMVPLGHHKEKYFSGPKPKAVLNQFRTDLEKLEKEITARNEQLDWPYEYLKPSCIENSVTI

Homo sapiens [8] = species: Homo sapiens; assay: Selectivity ratio of IC50 for human N-terminal His6-tagged epithelial 15-lipoxygenase-2 over IC50 for human N-terminal His6-tagged reticulocyte 15-lipoxygenase-1
[9] = tested on: Radical scavenging activity; assay: Antioxidant activity assessed as DPPH free radical scavenging activity at 5 uM; type: functional
[10] = molecular target: T1, Polyunsaturated fatty acid lipoxygenase ALOX15; assay: Inhibition of human N-terminal His6-tagged reticulocyte 15-lipoxygenase-1 allosteric site assessed as 15-HPETE formation by Michaelis-Menten equation analysis
[11] = molecular target: T1, Polyunsaturated fatty acid lipoxygenase ALOX15; assay: Inhibition of human N-terminal His6-tagged reticulocyte 15-lipoxygenase-1 catalytic site assessed as 15-HPETE formation by Michaelis-Menten equation analysis
[12] = Solubility of the compound; type: physicochemical
Homo sapiens [13] = species: Homo sapiens; assay: Selectivity ratio of IC50 for human 5-lipoxygenase over IC50 for human N-terminal His6-tagged reticulocyte 15-lipoxygenase-1

Ki [1]: < 0.01 µM
Compound: O=C(OCC#CCSc1nnc(-c2cccc3ccccc23)o1)c1ccc(OC(F)F)cc1

Ki [1]: < 0.01 µM
Compound: O=C(OCC#CCSc1nnc(-c2cccc3ccccc23)o1)c1ccc(F)cc1F

Ki [1]: > 100 µM
Compound: Fc1ccc(COCC#CCSc2nnc(-c3cccc4ccccc34)o2)cc1

Ki [1]: < 0.01 µM
Compound: O=C(OCC#CCSc1nnc(-c2cccc3ccccc23)o1)C1CCCC1

Ratio IC50 [3]: > 7500
IC50 [1]: < 0.01 µM
Ki [1]: < 0.01 µM
Ratio IC50 (Homo sapiens [4]): > 7500
IC50 [2]: > 15 µM
IC50 [5]: > 100 µM
Ratio IC50 (Homo sapiens [6]): > 7500
IC50 [7]: > 100 µM
Ratio IC50 (Homo sapiens [8]): > 7500
Compound: O=C(OCC#CCSc1nnc(-c2cccc3ccccc23)o1)c1ccc(OC(F)(F)F)cc1

Ki [1]: < 0.01 µM
Compound: O=C(OCC#CCSc1nnc(-c2ccc(F)cc2)o1)c1ccc(F)cc1

Ki [10]: 8.1 µM
Ki [1]: 1.4 µM
Ki [11]: 0.87 µM
Compound: O=C(OCC#CCSc1nnc(-c2cccc3ccccc23)o1)c1cnc[nH]1

More lines, now with the values behind:

Compound: O=C(OCc1ccc(CSc2nnc(-c3cccc4ccccc34)o2)cc1)c1ccc(F)cc1
Ki [1]: > 70 µM

Compound: O=C(OCC#CCSc1nnc(-c2ccc3ccccc3c2)o1)c1ccc(F)cc1
IC50 [1]: < 0.01 µM
Ki [1]: < 0.01 µM
IC50 [2]: > 10 µM

Compound: O=C(OCC#CCSc1nnc(-c2cccc3ccccc23)o1)c1sccc1Cl
Ki [1]: < 0.01 µM

Compound: O=C(OCC#CCSc1nnc(-c2cccc3ccccc23)o1)c1sc(Cl)c(Cl)c1Cl
Ki [1]: < 0.01 µM

Compound: OCC#CCSc1nnc(-c2cccc3ccccc23)o1
Ki [1]: 3.5 µM

Compound: O=C(OCC#CCSc1nnc(-c2cccc3ccccc23)o1)c1ccc(Cl)cc1
Ki [1]: < 0.01 µM

Compound: O=C(OCC#CCSc1nnc(-c2cccc3ccccc23)o1)c1csc2ccccc12
Ki [1]: < 0.01 µM
Activity [9]: inactive

Compound: O=C(OCC#CCSc1nnc(-c2cccc3ccccc23)o1)c1sc2ccccc2c1Cl
Activity [9]: inactive

Compound: O=C(OCC#CCSc1nnc(-c2cccc3ccccc23)s1)c1cccs1
solubility [12]: Insoluble

Compound: O=C(OCC#CCSc1nnc(-c2ccc(Cl)cc2)o1)c1ccc(F)cc1
Ratio IC50 (Homo sapiens [13]): > 7500
Ratio IC50 [3]: > 7500
IC50 [1]: < 0.01 µM
Ki [1]: < 0.01 µM
Ratio IC50 (Homo sapiens [4]): > 7500
IC50 [2]: > 75 µM
IC50 [5]: > 100 µM
Ratio IC50 (Homo sapiens [6]): > 7500
IC50 [7]: > 100 µM
Ratio IC50 (Homo sapiens [8]): > 7500
